From ChEMBL document CHEMBL1143784, “Identification and structure-activity relationships of 1-aryl-3-piperidin-4-yl-urea derivatives as CXCR3 receptor antagonists” (Bioorg Med Chem Lett, 2007) come the findings set out here.

Broadly, the Ki is the dissociation constant of the complex between target and ligand, obtained from inhibition or displacement. A lower Ki goes with a stronger hold on the target. In general, microsomal CLint refers to the rate of metabolic loss divided by the concentration. Higher therefore signals rapid turnover. One may read the logD as the decadic logarithm of the distribution of all forms, ionised or not, between an organic phase and buffer at a given pH. One may read the solubility as the concentration that dissolves in the medium under given conditions. A high value points to a readily soluble substance. What is called clearance is a measure of how efficiently the substance is removed, as volume per time. Low readings indicate a low capacity for elimination, high ones a high capacity for elimination.

Series [1] concerns the target T1, C-X-C chemokine receptor type 3 (Homo sapiens, UniProt P49682).
T1 sequence (P49682 whole entry): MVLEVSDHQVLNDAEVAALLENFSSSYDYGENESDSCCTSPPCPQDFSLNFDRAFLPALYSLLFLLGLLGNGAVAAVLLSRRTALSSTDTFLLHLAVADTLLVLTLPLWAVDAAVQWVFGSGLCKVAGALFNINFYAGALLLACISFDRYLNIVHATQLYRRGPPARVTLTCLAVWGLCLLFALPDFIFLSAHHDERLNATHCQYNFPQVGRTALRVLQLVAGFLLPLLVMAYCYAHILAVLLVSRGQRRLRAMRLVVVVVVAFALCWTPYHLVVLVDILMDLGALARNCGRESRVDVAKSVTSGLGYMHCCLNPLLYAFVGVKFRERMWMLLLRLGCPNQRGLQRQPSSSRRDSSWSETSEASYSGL
Kind of series: Antagonist activity at human CXCR3 expressed in CHO cells by [35S]GTP-gamma-S binding assay. Format: functional, cell-based. Background: GTPγS resists hydrolysis and so accumulates on activated G proteins.

Series [2] can be described thus: Clearance in mouse liver microsomes at 0.5 uM. The format is ADME, Microsome. The method in brief:
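Clearance determined in mouse liver microsomes with compound at 0.5 µM.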

Series [3] is described as follows: Distribution coefficient, log D of the compound. Format: physicochemical. To be noted: octanol/water.
Series [4] can be described thus: Aqueous solubility at pH 6.5. The format is physicochemical.
A short description of series [5]: Clearance in mouse at 1 mg/kg, iv. Format: ADME, organism-based. To be noted: in vivo. Also noted: dose 1 mg/kg, route intravenous. The method in brief: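 Mice given 1 mg/kg intravenously; clearance determined.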
In series [6] the target is T2, C-X-C chemokine receptor type 3 (Homo sapiens) (UniProt P49682).
T2 sequence (whole entry): T1 sequence (P49682 whole entry)
As to the kind of experiment: Antagonist activity at human CXCR3 expressed in CHO cells by [35S]GTP-gamma-S binding assay at 10 uM. Format: functional, cell-based.

The target in series [7] is T3, C-X-C chemokine receptor type 3 (Mus musculus, UniProt O88410).
T3 sequence (O88410 whole entry): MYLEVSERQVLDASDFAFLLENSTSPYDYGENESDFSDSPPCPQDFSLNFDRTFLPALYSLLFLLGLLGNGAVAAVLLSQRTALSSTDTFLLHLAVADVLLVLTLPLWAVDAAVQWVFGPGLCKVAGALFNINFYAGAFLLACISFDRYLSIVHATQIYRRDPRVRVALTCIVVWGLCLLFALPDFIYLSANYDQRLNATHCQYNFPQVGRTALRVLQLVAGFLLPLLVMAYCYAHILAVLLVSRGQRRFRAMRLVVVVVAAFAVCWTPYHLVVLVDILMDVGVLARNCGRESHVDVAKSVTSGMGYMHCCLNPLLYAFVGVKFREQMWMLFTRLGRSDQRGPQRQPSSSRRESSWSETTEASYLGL
Kind of series: Antagonist activity at mouse CXCR3 by [35S]GTP-gamma-S binding assay. The format is functional.

The next series concerns the target Cytochrome P450 2D6 (Homo sapiens, UniProt P10635). Kind of series: Inhibition at human CYP2D6. The format is ADME.

Structures are written as SMILES. Values after ≈ are worked out from the molar mass of the structure shown. Some results are limits rather than exact numbers.

Chain of Cytochrome P450 2D6 (P10635 whole entry): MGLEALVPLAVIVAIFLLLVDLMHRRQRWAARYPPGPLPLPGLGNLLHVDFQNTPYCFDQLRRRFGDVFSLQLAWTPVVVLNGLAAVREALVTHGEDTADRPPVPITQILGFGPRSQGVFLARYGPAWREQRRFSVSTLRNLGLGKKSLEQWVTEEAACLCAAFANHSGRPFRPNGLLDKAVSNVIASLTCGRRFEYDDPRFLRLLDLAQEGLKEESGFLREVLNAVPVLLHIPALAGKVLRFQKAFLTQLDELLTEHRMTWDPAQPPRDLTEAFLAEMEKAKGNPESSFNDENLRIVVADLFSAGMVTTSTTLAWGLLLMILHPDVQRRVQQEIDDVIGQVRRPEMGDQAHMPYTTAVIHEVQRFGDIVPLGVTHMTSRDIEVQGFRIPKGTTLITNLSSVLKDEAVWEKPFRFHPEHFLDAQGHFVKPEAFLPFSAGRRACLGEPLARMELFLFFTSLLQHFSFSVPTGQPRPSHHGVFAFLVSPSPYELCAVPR

In series [1], `O=C(Nc1cc(F)cc(C(F)(F)F)c1)NC1CCN(C/C2=C/CCCCCC2)CC1` showed a Ki of 0.047 µM.
Same read-out and setting: the result for `CC1(C)[C@H]2CC=C(CN3CCC(NC(=O)Nc4cccc(OC(F)(F)F)c4)CC3)[C@@H]1C2` reads 0.031 µM; that for `O=C(Nc1cccc(Cl)c1)NC1CCN(C/C2=C/CCCCCC2)CC1`, 0.201 µM.
`CC1(C)[C@H]2CC=C(CN3CCC(NC(=O)Nc4cccc(OC5CCOC5)c4)CC3)[C@@H]1C2` (stereo not given in full): the intrinsic clearance (microsomal CLint) at 0.5 µM in series [2] stood at 287 µL/min/mg. In series [3], this compound registered a log distribution coefficient (logD) of 3.87. The compound further gave a solubility in series [4] of 0.927 mg/mL (≈ 2110 µM). This compound returned a Ki in series [1] of 0.141 µM. In series [5], this compound registered a clearance of 13.3 L/h/kg.
Consider `N#Cc1ccc(NC(=O)NC2CCN(C/C3=C/CCCCCC3)CC2)cc1`, for which the Intrinsic activity in series [6] was < 50%.
In series [1], `CC1(C)[C@H]2CC=C(CN3CCC(NC(=O)Nc4ccccc4)CC3)[C@@H]1C2` showed an inhibition constant Ki of 2 µM.
For the compound `CC1(C)[C@H]2CC=C(CN3CCC(NC(=O)Nc4cncc(-c5ccsc5)c4)CC3)[C@@H]1C2`, the inhibition constant (Ki) in series [1] was 0.107 µM.
The same measure, in the same setting: the result for `CC1(C)[C@H]2CC=C(CN3CCC(NC(=O)Nc4cc(F)cc(C(F)(F)F)c4)CC3)[C@@H]1C2` reads 0.016 µM; that for `CC1(C)[C@H]2CC=C(CN3CCC(NC(=O)Nc4cccc(OC5CCOCC5)c4)CC3)[C@@H]1C2`, 0.191 µM.
Turning to `CC(=O)c1cccc(NC(=O)NC2CCN(C/C3=C/CCCCCC3)CC2)c1`, affinity in series [1] was put at a Ki of 0.637 µM.
As to `CC(C)(C)c1ccc(NC(=O)NC2CCN(C/C3=C/CCCCCC3)CC2)cc1`, the Ki in series [1] stood at 1.04 µM.
As to `O=C(Nc1cc(Cl)cc(Cl)c1)NC1CCN(C/C2=C/CCCCCC2)CC1`, the inhibition constant (Ki) in series [1] was 0.041 µM.
Same read-out and setting: the result for `O=C(Nc1cccc(OC(F)(F)F)c1)NC1CCN(C/C2=C/CCCCCC2)CC1` reads 0.104 µM.
Same read-out and setting: the result for `CC1(C)[C@H]2CC=C(CN3CCC(NC(=O)Nc4ccc(-c5ccccc5)s4)CC3)[C@@H]1C2` reads 0.191 µM.
On the same count and under the same terms, the result for `CC1(C)[C@H]2CC=C(CN3CCC(NC(=O)Nc4ccc(-c5ccccc5Cl)s4)CC3)[C@@H]1C2` reads 0.046 µM; that for `CC1(C)[C@H]2CC=C(CN3CCC(NC(=O)Nc4ccc(F)c(C(F)(F)F)c4)CC3)[C@@H]1C2`, 0.081 µM.
Compound `CC1(C)C2CC=C(CCN3CCC(NC(=O)Nc4ccc5ccccc5c4)CC3)C1C2` (stereo not given) had a Ki in series [1] of 0.29 µM.
In turn, `CC1(C)[C@H]2CC=C(CN3CCC(NC(=O)Nc4cncc(-c5cccs5)c4)CC3)[C@@H]1C2` gave a microsomal CLint at 0.5 µM in series [2] of 324 µL/min/mg. Moreover, the logD in series [3] is 3.47. Also, the solubility in series [4] was 0.004 mg/mL (≈ 9.16 µM). In series [1], this compound showed an inhibition constant Ki of 0.07 µM. Moreover, the clearance in series [5] is 6.72 L/h/kg.
`CC1(C)[C@H]2CC=C(CN3CCC(NC(=O)Nc4cc(F)cc(OC5CCOC5)c4)CC3)[C@@H]1C2` (stereo not given in full) came in with a microsomal CLint at 0.5 µM in series [2] of 97 µL/min/mg. In series [3], this compound had a pH-dependent lipophilicity (logD) of 3. In series [4], this compound gave a solubility of 0.874 mg/mL (≈ 1910 µM). In series [1], this compound registered a Ki of 0.083 µM.
In the case of `O=C(Nc1ccc2ccccc2c1)NC1CCN(CC23C=CC(CC2)C3)CC1` (stereo not given), in series [6], the Intrinsic activity is < 50%.
Still for that read-out and setting: the result for `CC1(C)[C@H]2CC=C(CN3CCC(NC(=O)Nc4cccc(CN5CCOCC5)c4)CC3)[C@@H]1C2` reads < 50%.
On to `CC1(C)[C@H]2CC=C(CN3CCC(NC(=O)Nc4ccc(OC(F)(F)F)cc4)CC3)[C@@H]1C2`, for which affinity in series [1] was put at a Ki of 0.175 µM.
For `CC1(C)[C@H]2CC=C(CN3CCC(NC(=O)Nc4cc(C(F)(F)F)cc(C(F)(F)F)c4)CC3)[C@@H]1C2`, the inhibitory constant (Ki) in series [1] was 0.073 µM.
Same read-out and setting: the result for `COc1cccc(NC(=O)NC2CCN(CC3=CC[C@H]4C[C@@H]3C4(C)C)CC2)c1` reads 0.429 µM; that for `CC(=O)c1cccc(NC(=O)NC2CCN(CC3=CC[C@H]4C[C@@H]3C4(C)C)CC2)c1`, 0.258 µM.
Turning to `O=C(Nc1cccc2ccccc12)NC1CCN(C/C2=C/CCCCCC2)CC1`, the Intrinsic activity in series [6] is < 50%.
In series [1], `COC(=O)c1cccc(NC(=O)NC2CCN(CC3=CC[C@H]4C[C@@H]3C4(C)C)CC2)c1` displayed an inhibitory constant (Ki) of 0.376 µM.
Same read-out and setting: the result for `O=C(Nc1ccc(-c2ccccc2)s1)NC1CCN(C/C2=C/CCCCCC2)CC1` reads 0.108 µM.
Still for that read-out and setting: the result for `COC(=O)c1cccc(NC(=O)NC2CCN(C/C3=C/CCCCCC3)CC2)c1` reads 0.66 µM; that for `O=C(Nc1ccc2ccccc2c1)NC1CCN(CCCc2ccccc2)CC1`, 2.2 µM.
Take `N#Cc1cccc(NC(=O)NC2CCN(C/C3=C/CCCCCC3)CC2)c1`: the Intrinsic activity in series [6] was < 50%.
On the same count and under the same terms, the result for `CC1(C)[C@H]2CC=C(CN3CCC(NC(=O)Nc4cccc(CO)c4)CC3)[C@@H]1C2` reads < 50%.
Compound `CC1(C)[C@H]2CC=C(CN3CCC(NC(=O)Nc4cc(F)cc(F)c4)CC3)[C@@H]1C2` registered an inhibition constant Ki in series [1] of 0.171 µM.
Turning to `O=C(Nc1ccsc1)NC1CCN(C/C2=C/CCCCCC2)CC1`, the Intrinsic activity in series [6] was < 50%.
On the same count and under the same terms, the result for `CC1(C)[C@H]2CC=C(CN3CCC(NC(=O)Nc4cccc(C(=O)O)c4)CC3)[C@@H]1C2` reads < 50%.
With `O=C(Nc1ccc2ccccc2c1)NC1CCN(CCc2ccccc2)CC1`, in series [1], the inhibition constant Ki turned out to be 1.3 µM.
The same measure, in the same setting: the result for `COc1cccc(-c2ccc(NC(=O)NC3CCN(CC4=CC[C@H]5C[C@@H]4C5(C)C)CC3)s2)c1` reads 0.029 µM; that for `CC1(C)[C@H]2CC=C(CN3CCC(NC(=O)Nc4cncc(Br)c4)CC3)[C@@H]1C2`, 0.171 µM.
The compound `CC1(C)[C@H]2CC=C(C[N+]3(C)CCC(NC(=O)Nc4cc(F)cc(C(F)(F)F)c4)CC3)[C@@H]1C2.[I-]` (stereo not given in full) came in with an intrinsic metabolic clearance (microsomal CLint) at 0.5 µM in series [2] of 66 µL/min/mg. Further, the log distribution coefficient (logD) in series [3] is 2.35. For the same compound, the concentration in solution in series [4] (solubility) was 0.055 mg/mL. This compound also displayed an inhibition constant (Ki) in series [1] of 0.028 µM. In addition, the clearance in series [5] worked out at 2.07 L/h/kg.
On to `O=C(Nc1cc(Cl)nc(Cl)c1)NC1CCN(C/C2=C/CCCCCC2)CC1`, for which the affinity in series [1] corresponds to a Ki of 3.4 µM.
Still for that read-out and setting: the result for `O=C(Nc1cccc(C(F)(F)F)c1)NC1CCN(C/C2=C/CCCCCC2)CC1` reads 0.088 µM.
The compound `CC1(C)[C@H]2CC=C(CN3CCC(NC(=O)Nc4cc(C(F)(F)F)ccc4F)CC3)[C@@H]1C2` displayed an inhibition constant Ki in series [1] of 0.229 µM. This Ki lies about 2.6-fold higher than the previous one.
`O=C(Nc1ccc2ccccc2c1)NC1CCN(C/C2=C/CCCCCC2)CC1`: the Ki in series [7] stood at 0.4 µM; in series [1], 0.11 µM; at Cytochrome P450 2D6 it was 0.6 µM. This compound also showed a pH-dependent lipophilicity (logD) in series [3] of 4.95. Besides, the concentration in solution in series [4] (solubility) was 0.001 mg/mL (≈ 2.55 µM).
On to `CC1(C)[C@H]2CC=C(CN3CCC(NC(=O)Nc4ccc(-c5ccc(C(F)(F)F)cc5)s4)CC3)[C@@H]1C2`, for which, in series [1], affinity was put at a Ki of 0.039 µM.
The same measure, in the same setting: the result for `O=C(Nc1cc(C(F)(F)F)cc(C(F)(F)F)c1)NC1CCN(C/C2=C/CCCCCC2)CC1` reads 0.036 µM; that for `O=C(Nc1ccc(Oc2ccccc2)cc1)NC1CCN(C/C2=C/CCCCCC2)CC1`, 0.306 µM.
